Measured values from article PMC8426090 (ACS chemical neuroscience, 2021).
“Also recorded” adds a separate entry of the source. Where a name gives a salt, the structure may show the parent alone.

Experiments:
dopamine D2 receptor [1] = molecular target: dopamine D2 receptor (Rattus norvegicus, UniProt P61169); experiment: in vitro autoradiography on rat brain sections; assay type: binding; details: transaxial and coronal/transversal sections; excess competitor
[2] = biodistribution of [3H]MCL-536 in the rat brain; assay type: in vivo, Sprague–Dawley rats; details: for uptake in striatum, % injected dose per gram wet tissue: 15 min after tail vein injection
[3] = biodistribution of [3H]MCL-536 in peripheral organs; assay type: in vivo, Sprague–Dawley rats
[4] = human liver microsome stability assay; assay type: in vitro ADME; details: 1 h (60 min), 37 °C, NADPH 1 mM, pooled human liver microsomes
Summary of the method: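 Test compound (from a 100× stock) preincubated 5 min at 37 °C with pooled human liver microsomes in 100 mM phosphate buffer pH 7.4. NADPH (1 mM final) started the reaction, run 30 or 60 min at 37 °C and quenched with cold acetonitrile. Supernatant analysed by C18 HPLC (UV 265 nm), with remaining parent expressed relative to the 0 min sample. Dextromethorphan was the positive control; negative controls were heat-inactivated microsomes and no NADPH. Triplicate.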

[5] = system: other receptors of the D2 receptor family; other receptors found in the brain; details: cited from earlier work
D2^high = details: cited from earlier work
dopamine D2 receptor [6] = details: co-incubation with guanylylimidodiphosphate; cited from earlier work

Chain of dopamine D2 receptor (Rattus norvegicus, UniProt P61169) (P61169 whole entry): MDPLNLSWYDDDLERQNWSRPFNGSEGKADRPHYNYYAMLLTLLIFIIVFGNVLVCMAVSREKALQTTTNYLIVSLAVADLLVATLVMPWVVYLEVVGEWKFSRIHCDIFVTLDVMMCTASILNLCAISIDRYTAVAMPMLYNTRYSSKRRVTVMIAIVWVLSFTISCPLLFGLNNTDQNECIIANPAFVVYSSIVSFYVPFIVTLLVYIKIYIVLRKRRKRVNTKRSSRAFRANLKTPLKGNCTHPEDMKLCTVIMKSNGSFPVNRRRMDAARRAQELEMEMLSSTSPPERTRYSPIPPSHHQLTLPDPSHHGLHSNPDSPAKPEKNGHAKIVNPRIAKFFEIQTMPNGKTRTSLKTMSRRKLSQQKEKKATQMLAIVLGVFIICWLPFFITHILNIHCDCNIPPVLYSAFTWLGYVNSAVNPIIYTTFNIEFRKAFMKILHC

For `CCN1CCC[C@H]1CNC(=O)c1c(O)c(Cl)cc(Cl)c1OC` [raclopride], the “effect on binding of [3H]MCL-536 on brain sections (summary statements)” value (shortened to “effect on binding”) (dopamine D2 receptor [1]) was “completely abolished”.
With `CCCN1CCc2cccc3c2[C@H]1Cc1ccc(O)c(O)c1-3` [NPA, (R)-(−)-N-n-propylnorapomorphine] the “effect on binding” value (dopamine D2 receptor [1]) was “abolished”.
For `[3H]C(C)C([3H])N1CCc2cc(OCCCF)cc3c2[C@H]1Cc1cccc(O)c1-3` (stereo partly shown) [[^3H]MCL-536], the “brain uptake values 4 h after injection” value ([2]; 4 h after injection) was “almost baseline”, the “uptake in striatum, % injected dose per gram wet tissue” value ([2]; female rats) was 0.42 %ID/g and the “course of %ID/g in the striatum” value ([2]; females, 60 min postinjection) was “stable”. The “baseline binding in cerebellum” value ([2]; male and female rats) was no more than 0.1 %ID/g, the “uptake in striatum, % injected dose per gram wet tissue” value ([2]; male rats) was 0.28 %ID/g and the “decline of %ID/g in the striatum” value ([2]; males, 60 min postinjection) was “about 25%”. The “time of maximum %ID/g in peripheral tissues” value ([3]; all peripheral tissues) was 15 min, the “reduction of levels in fatty tissue” value ([3]; at 60 min) was “about 2/3” and the “decline of %ID/g in the kidneys” value ([3]; by 60 min, both sexes) was “about 60%”.
With `CCN1CCCC1CNC(=O)c1cc(S(N)(=O)=O)ccc1OC` (stereo not shown) [sulpiride] the “effect on binding” value (dopamine D2 receptor [1]) was “completely abolished”.
For `[3H]C(C)C([3H])N1CCc2cc(OCCCF)cc3c2[C@H]1Cc1cccc(O)c1-3` (stereo partly shown) [MCL-536], the “compound remaining intact after incubation with human liver microsomes” value [4] is given as “about 75%”, the “affinity for other receptors found in the brain / other receptors tested” value [5] is given as “little to no affinity” and the “affinity for other receptors of the D2 receptor family” value [5] is given as “but not for the other receptors of the D2 subfamily; also recorded: but not to other receptors of the D2 receptor family”.
For `C[C@H](N)Cc1ccccc1` [Amphetamine, d-amphetamine sulfate], the “increase in D2high, measured in the striatum in vivo” value (D2^high; in vivo) is given as roughly 2.36 fold and the “elevation of D2high in vitro in the same tissue” value (D2^high; striatum, in vitro) is given as 2.44 fold.
In the case of `Nc1nc2c(ncn2[C@@H]2O[C@H](COP(=O)(O)OP(=O)(O)NP(=O)(O)O)[C@@H](O)[C@H]2O)c(=O)[nH]1` [Gpp(NH)p, guanylylimidodiphosphate], the “effect on binding” value (dopamine D2 receptor [1]) is given as “abolished binding” and the “binding of [3H]MCL-536 to D2high on co-incubation” value (dopamine D2 receptor [6]) is given as “abolished binding to D2^high”.
